Data from PubChem BioAssay.
Unmarked numbers belong to inactive results. Inconclusive results are not listed. Calls of active or inactive are those of the source.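 Rule for the calls, unless noted: active = viability increase at or above a cutoff of the median across tested compounds plus 3 SD (cut at about 8.5% in these data, passing the limit was not always enough); inconclusive = some gains above the cutoff, reason not given; inactive = the rest.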

Key:
[1] = S. cerevisiae growth inhibition in permissive medium (OD615), pilot counter-assay for S. cerevisiae lifespan shortening project, permissive growth control (AID 705;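 active = growth inhibition above 25% in both replicates, a cutoff set 3 SD above the mean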); conditions: OD615, 24 h, at 10 µM, stronger effect = higher value
Summary of the method: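 Material: engineered DeaD yeast; compound dosing: one dose 10 µM, DMSO 0.25% final; measure: yeast growth inhibition indicated by reduced 24 h OD615; detection: OD615 turbidity read; incubation: cells pre-grown 4 h, then 24 h compound exposure, 30 °C humidified; medium: permissive synthetic complete medium with raffinose and galactose carbon sources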

[2] = S. cerevisiae growth inhibition in restrictive medium, OD615, pilot screen, restrictive growth control, yeast lifespan reduction project (AID 706;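 active = growth inhibition above a set limit, 3 SD over mean compound inhibition, in both replicates, cut at about 43% in these data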;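 note: modified DeaD lifespan yeast strain shifted to restrictive glucose medium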); conditions: OD615, 48 h, at 10 µM, stronger effect = higher value
Summary of the method: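 material = engineered S. cerevisiae DeaD strain | medium = glucose-based CSMM-D restrictive medium | times = 4 h pre-incubation, 48 h exposure at 30 °C | technique = OD615 absorbance reading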

[3] = doxorubicin toxicity protection in MRP-1 cells – H69AR cells, CellTiter-Glo, duplicate, MRP-1 activator project, pilot screen (AID 807); conditions: H69AR viability with doxorubicin, CellTiter-Glo luminescence; at 10 µM; stronger effect = higher value;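 note: compound pretreatment 18-22 h then 72 h combined with doxorubicin; 0% = doxorubicin alone and 100% = vehicle without doxorubicin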
[4] = viability of HCT116 without oncogenic beta-catenin – human colon tumor cells, pilot screen (AID 823;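 active = cell viability at or below a set limit in both duplicate runs, the limit being the all-compound median minus 4 SD, cut at about 23% in these data, passing the limit was not always enough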;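 note: 0% = wells killed by 20 µM Hyamine and 100% = untreated DMSO cell wells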); conditions: HCT116 beta-catenin knockout viability, CellTiter-Glo, 60 h; at 10 µM; stronger effect = lower value
[5] = viability of PTEN-null HCT116 cells – cell-based, HCT116 clonal line, CellTiter-Glo, pilot screen (AID 824;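 active = viability at or below 27.92% in each of two runs, the all-compound median minus 4 SD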;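 note: 0% = 20 µM Hyamine control and 100% = vehicle cell control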); conditions: HCT116 PTEN-deleted viability, 60 h, at 10 µM, stronger effect = lower value
[6] = RAM pathway blockade in budding yeast – dse1pr::URA3 reporter, 5-FOA selection, pilot screen (AID 869;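 active = inhibition over a set limit, the all-compound mean plus 3 SD, in both replicate runs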;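 note: 0% = DMSO wells with no growth and 100% = 10 µM 1-NA-PP1 with full growth; RAM network block rescues cells from 5-FOA so hits raise OD615 growth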); conditions: S. cerevisiae dse1pr::URA3 5-FOA growth, OD615, 2 d; at 10 µM; stronger effect = higher value; strain carries analog-sensitive mutant Cbk1 kinase
[7] = RAM signaling pathway blockade in yeast – S. cerevisiae, Pdr1DBD-CYC8 efflux-inhibited sensitized strain, primary screen (AID 1298;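 active = RAM network inhibition above 8.4% in each of two replicates, 3 SD over the compound average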;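 note: 0% = DMSO untreated cells without growth and 100% = 10 µM 1-NA-PP1 full growth; higher means more yeast growth rescued from 5-FOA killing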); conditions: S. cerevisiae cbk1-as DSE1-URA3 strain, 5-FOA growth OD615, 2 d; at 50 µM; stronger effect = higher value

Row | Structure (SMILES) | growth inhibition [1] | growth inhibition [2] | viability increase [3] | viability [4] | viability [5] | inhibition [6] | RAM network inhibition [7]
1 | COc1ccc(NC(=O)C2CCCN(S(=O)(=O)c3cccc4cccnc34)C2)cc1 (centres undefined) | -12.6% | 4.72% | -0.46% | 88.2% | 85.5% | 2.36% | 6.27%
2 | CC(=O)Nc1ccc(S(=O)(=O)Nc2nc3ccccc3nc2Sc2nncn2C)cc1 | 1.94% | 11.7% | -2.89% | 98.1% | 98.1% | 1.86% | 2.12%
3 | Cc1oc(-c2cccc(Cl)c2)nc1CN1CCC(C(=O)NCCCN2CCCC2=O)CC1 | -1.65% | -10.2% | -3.95% | 85.8% | 93.5% | 0.59% | 2.35%
4 | O=C1CC(c2ccc(Cl)c(Cl)c2)CC(O)=C1C=NCCN1CCNCC1 (centres undefined) | -11.8% | -7.73% | -1.07% | 90.4% | 96.6% | 0.46% | -1.78%
5 | CN(C)c1ccc(CN2CCCCCC2)cc1 | -3.95% | -24.5% | -2% | 87% | 88.1% | 0.44% | 0.1%
6 | COc1ccc(CNC(=O)Cn2cc3c(n2)CCCCC3)cc1 | 2.42% | -0.895% | -2.29% | 102% | 91.9% | 0.54% | -1.07%
7 | CCOC(=O)CSC(CC)C(=O)Nc1nnc(CC)s1 (centres undefined) | -15.4% | -6% | 2.67% | 102% | 96.6% | 0.62% | -0.27%
8 | CCn1cc(C(=O)N2CCn3c(nc4ccccc43)C2)c(=O)c2ccc(C)nc21 | -10.2% | -4.84% | -2.81% | 104% | 94.3% | 2.08% | 0.07%
9 | CCOC(=O)Nc1ccc2c(c1)N(C(=O)N(C)C)c1ccccc1CC2 | -8.91% | -0.49% | -1.82% | 96.8% | 96% | -0.31% | 2.67%
10 | CCN1CCCC1CNC(=O)Cn1cc2c(n1)CCC(C)C2 (centres undefined) | -3.58% | 0.66% | -1.37% | 91.7% | 100% | 0.72% | 1.7%
11 | Cn1c(=O)c2cc(NCc3ccccc3)nnc2n(C)c1=O | -12.8% | -9.73% | -2.1% | 67.5% | 58.8% | 0.38% | -0.94%
12 | O=C(CCn1c(=S)[nH]c2ccccc2c1=O)N1CCOCC1 | -0.255% | 9.25% | 0.5% | 105% | 103% | 0.715% | -0.13%
13 | COC(=O)Cn1c(CN2CCc3ccccc3C2)nc2c1c(=O)n(C)c(=O)n2C | -4.78% | 0.56% | -1.18% | 95.6% | 96.2% | 1.31% | 8.74%
14 | CN(C)c1nc(N)nc(-c2cccnc2)n1 | -0.465% | 3.66% | 0.55% | 102% | 103% | 1.14% | 5.69%
15 | COc1cc(C2C(C(=O)c3ccco3)=C(O)C(=O)N2Cc2cccnc2)cc(OC)c1OC (centres undefined) | 2.67% | -4.03% | -3.86% | 102% | 96.8% | 1.64% | 4.97%
16 | c1csc(Cc2nc3ccccc3[nH]2)c1 | -8.51% | -11.8% | 0.14% | 97.8% | 100% | 2.71% | -0.01%
17 | Cc1cccc(N2CC(c3nc4ccccc4n3C)CC2=O)c1C (centres undefined) | -8.87% | 3.04% | -3.04% | 104% | 95.2% | 1.46% | 3.58%
18 | CC(=O)C1C(c2ccc(Cl)cc2)NC(=O)NC1(O)C(F)(F)F (centres undefined) | -9.25% | -12% | -0.16% | 103% | 101% | 0.825% | 3.45%
19 | Fc1ccc(CN2CCCCCCC2)cc1F | -3.83% | -9.1% | -3.13% | 92.2% | 95.7% | -0.325% | 0.52%

Row | Structure (SMILES) | growth inhibition [1] | growth inhibition [2] | viability increase [3] | viability [4] | viability [5] | inhibition [6] | RAM network inhibition [7]
20 | Cn1c(Cn2c(=O)sc3ccccc32)nnc1SCC(=O)N1CCCC1 | -7.01% | -4.62% | 0.61% | 97% | 99.3% | 1.95% | 6.71%
21 | COc1ccccc1N1CCN(C(=O)CCCn2c(=O)[nH]c3ccsc3c2=O)CC1 | 3.76% | 7.54% | -2.24% | 98.6% | 97.2% | 0.74% | -0.42%
22 | CN(C)c1ccc(S(=O)(=O)c2ccc(Cl)cc2)cc1 | 2.13% | 16.1% | -1.11% | 103% | 100% | 1.79% | 5.79%
23 | O=C(CNS(=O)(=O)c1cccs1)Nc1ccc2c(c1)OCCO2 | -22.3% | -6.7% | -1.78% | 89.2% | 90.9% | 1.3% | 0.67%
24 | COc1cccc2sc(Nc3nnc(-c4ccccc4Cl)o3)nc12 | -29.8% | -13.7% | -4.31% | 15.4% (active) | 18.8% (active) | 1.1% | 1.26%
25 | CCCC(=O)NCCc1nc2ccccc2n1CCC | -7.3% | 2.73% | 0.5% | 102% | 101% | 2.72% | -1.16%
26 | Cc1ccc2c(c1)C(c1ccccc1)N(C(=O)c1ccc(Br)o1)CC(=O)N2 (centres undefined) | -8.12% | -8.66% | -3.95% | 76.4% | 77.9% | -0.275% | 2.72%
27 | Cc1cc(NC(=O)CSc2c3c(nc4ccccc24)CCC3)no1 | -4.17% | 5.52% | -6.01% | 78.1% | 74.6% | 2.21% | 2.01%
28 | CCOC(=O)N1CCC(N2CC34C=CC(O3)C(C(=O)Nc3ccc(F)cc3)C4C2=O)CC1 (centres undefined) | -4.45% | -3.7% | 1.43% | 105% | 101% | 0.885% | 6.68%
29 | CCOC(=O)N1CCN(c2nc(=S)n(-c3ccccc3)c(C)c2C(C)=O)CC1 | 14.8% | 28.8% | -1.09% | 98.8% | 101% | 1.26% | 2.67%
30 | CCCCSc1nc2c(cnn2-c2ccc(C)c(C)c2)c(=O)[nH]1 | -3.77% | 8.57% | -6.91% | 59.1% | 59.5% | 1.05% | 5.36%
31 | CC(C)(C)n1nc2c(c1NC(=O)c1ccc(Br)cc1)CS(=O)C2 (centres undefined) | -8.25% | -4.19% | 0.64% | 107% | 99.2% | 0.495% | -0.53%
32 | CCOC(=O)CSc1nnc(CSc2nc(N)c3c(C)c(C)sc3n2)n1-c1ccccc1 | 14.1% | 53.5% (active) | -2.13% | 94.8% | 96.2% | 0.985% | 5.21%
33 | O=NC1=C(c2c(O)[nH]c3ccccc23)CCCC1 | -3.26% | -12% | -5.46% | 91% | 93.9% | 1.6% | 4.71%
34 | CCOc1ccc(N=CC2=C(O)CC(C)(C)CC2=O)cc1 | -18.6% | -0.24% | -0.38% | 92% | 103% | 1.86% | 1.77%
35 | O=C(O)c1cccc2c1C(=O)N(C1CCCCC1)C2 | -18.8% | -5.79% | -1.27% | 104% | 98.3% | 1.97% | 6.19%
36 | CN1C(=O)CS(=O)c2ccc(C(=O)NCCC3=CCCCC3)cc21 (centres undefined) | 0.135% | 0.3% | -2.35% | 81.3% | 85% | 0.265% | 2.98%
37 | CCOC(=O)c1sc(NC(=O)COC(=O)c2ccco2)nc1C | 4.37% | -12.7% | -6.43% | 87.7% | 89.6% | 1.39% | 4.87%
